Test results as given in ChEMBL document CHEMBL5678817, “FTBMT, a Novel and Selective GPR52 Agonist, Demonstrates Antipsychotic-Like and Procognitive Effects in Rodents, Revealing a Potential Therapeutic Agent for Schizophrenia” (J Pharmacol Exp Ther, 2017).
Activity calls are given as the source filed them.

Experiments:
Homo sapiens [1] = organism: Homo sapiens; experiment: Inhibition of dopamine receptor (unknown origin) at 10 uM relative to control
Procedure, shortened: (§1)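 Binding and enzyme panel run by an outside contractor against receptors, ion channels and enzymes. Each assay used a single 10 μM test concentration, and results are expressed as percent inhibition. A negative value means stimulation of receptor activity or activation of enzyme activity.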

Homo sapiens [2] = organism: Homo sapiens; experiment: Inhibition of GABAB1B receptor (unknown origin) at 10 uM relative to control
Procedure, shortened: (§2)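 Part of a 98-target external biochemical selectivity panel that used radioligand/receptor binding-type assays. Compound tested once at 10 µM. Results are reported as % inhibition versus control; negative values mean stimulation of receptor activity.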

Homo sapiens [3] = organism: Homo sapiens; experiment: Inhibition of Sigma receptor (unknown origin) at 10 uM relative to control; procedure, shortened: as §2
[4] = target: Prostaglandin G/H synthase 1 (Homo sapiens) (UniProt P23219); experiment: Inhibition of COX-1 (unknown origin) at 10 uM relative to control
Procedure, shortened: (§3)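 Single-point screen at 10 μM across receptor, ion channel and enzyme binding or activity assays. Expressed as percent inhibition versus control; negative values denote stimulation.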

Mus musculus [5] = experiment: Antipsychotic activity in wild type mouse assessed as increase in phosphorylated CREB level in striatum at 30 mg/kg, po incubated for 60 mins by ELISA analysis; format: functional, organism-based
Rattus norvegicus = experiment: Pro-cognitive activity in Long-Evans rat assessed as discrimination index at 3 to 10 mg/kg, po measured after 3 mins by NORT test; format: functional, organism-based; conditions: dose 3-10 mg/kg
Procedure, shortened: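 Male Long-Evans rats (7 weeks) were habituated to a 40 × 40 × 50 cm box for 10 min. The acquisition trial was 3 min with two identical objects. Oral dosing at 3 or 10 mg/kg followed immediately after acquisition. The 3-min retention trial, with one familiar and one novel object, ran 48 h later. Exploration was hand-scored by a blinded scorer, and NDI = novel/total × 100. n = 10.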

Mus musculus [6] = experiment: Antipsychotic activity in methamphetamine-induced hyperactivity in ICR mouse assessed as minimum effective dose administered orally; format: functional; conditions: route po, read-out: MED
[7] = target: Collagenase 3 (Homo sapiens) (UniProt P45452); experiment: Inhibition of MMP13 (unknown origin) at 10 uM relative to control
Procedure, shortened: (§4)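 Enzyme activity assays from the same 98-target biochemical panel. Single test concentration of 10 µM. Read-out is % inhibition of enzyme activity relative to control; negative percentages indicate activation of the enzyme.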

[8] = target: Kappa-type opioid receptor (Homo sapiens) (UniProt P41145); experiment: Inhibition of opioid kappa receptor (unknown origin) at 10 uM relative to control; procedure, shortened: as §1
[9] = target: Alpha-2B adrenergic receptor (Homo sapiens) (UniProt P18089); experiment: Inhibition of Adrenergic alpha2B receptor (unknown origin) at 10 uM relative to control; procedure, shortened: as §3
[10] = target: Nitric oxide synthase, inducible (Homo sapiens) (UniProt P35228); experiment: Inhibition of iNOS (unknown origin) at 10 uM relative to control; procedure, shortened: as §1
[11] = target: T1, GABA-A receptor; anion channel (Homo sapiens) (UniProt P14867+P47870+P18507+P28472+P48169+Q99928+Q9UN88+P34903+O00591+O14764+Q8N1C3+P18505+P78334+P47869+P31644+Q16445); experiment: Inhibition of GABAA receptor (unknown origin) at 10 uM in presence of muscimol relative to control; format: protein-complex assay; procedure, shortened: as §2
Mus musculus [12] = experiment: Antipsychotic activity in C57BL/6N mouse assessed as increase in c-fos positive cells in medial prefrontal cortex at 30 mg/kg, po measured for 2 hrs by immunohistochemistry analysis; format: functional, organism-based
[13] = target: Delta-type opioid receptor (Homo sapiens) (UniProt P41143); experiment: Inhibition of opioid delta receptor (unknown origin) at 10 uM relative to control; procedure, shortened: as §1
[14] = target: Matrilysin (Homo sapiens) (UniProt P09237); experiment: Inhibition of MMP7 (unknown origin) at 10 uM relative to control; procedure, shortened: as §4
[15] = target: D(1A) dopamine receptor (Homo sapiens) (UniProt P21728); experiment: Inhibition of Dopamine D1 receptor (unknown origin) at 10 uM relative to control; procedure, shortened: as §3
[16] = target: Cholinesterase (Homo sapiens) (UniProt P06276); experiment: Inhibition of Choline esterase (unknown origin) at 10 uM relative to control
Procedure, shortened: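 Enzyme assay run by an outside lab as part of a 98-target screen of receptors, ion channels and enzymes. Single test concentration of 10 μM; read-out is percent inhibition of enzyme activity versus control, with negative values meaning activation.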

Mus musculus [17] = experiment: Pro-cognitive activity in GPR52 knockout C57BL/6N mouse assessed as increase in c-fos gene expression in hippocampus at 30 mg/kg, po measured after 2 hrs […]; format: functional, organism-based
[18] = target: Gastrin/cholecystokinin type B receptor (Homo sapiens) (UniProt P32239); experiment: Inhibition of CCK2 receptor (unknown origin) at 10 uM relative to control; procedure, shortened: as §3
[19] = target: MAO-B (amine oxidase [flavin-containing] B) (Homo sapiens, UniProt P27338); experiment: Inhibition of MAO-B (unknown origin) at 10 uM relative to control; procedure, shortened: as §4
Homo sapiens [20] = organism: Homo sapiens; experiment: Inhibition of EGF receptor (unknown origin) at 10 uM relative to control; procedure, shortened: as §4
[21] = target: Xanthine oxidase (xanthine dehydrogenase/oxidase) (Homo sapiens, UniProt P47989); experiment: Inhibition of Xanthine oxidase (unknown origin) at 10 uM relative to control; procedure, shortened: as §1
[22] = Toxicity in ICR mouse assessed as catelepsy upto 100 mg/kg, po measured for 60 mins by bar test; format: organism-based; conditions: in vivo, 1 h
Procedure, shortened: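 Male ICR mice (6–7 weeks) were dosed orally 60 min before testing. Forepaws were placed on a 2 mm bar set 6.5 cm high, and time on the bar was recorded with a 30 s cutoff. Each mouse was tested three times and the times averaged. n = 5–6.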

[23] = target: Substance-P receptor (Homo sapiens) (UniProt P25103); experiment: Inhibition of Tachykinin NK1 receptor (unknown origin) at 10 uM relative to control; procedure, shortened: as §1
Mus musculus [24] = experiment: Pro-cognitive activity in C57BL/6N mouse assessed as increase in Arc gene expression in hippocampus at 3 to 30 mg/kg, po […]; format: functional, organism-based; conditions: dose 3-30 mg/kg
[25] = target: Voltage-gated L-type calcium channel (Homo sapiens, UniProt O60840+Q01668+Q13698+Q13936); experiment: Inhibition of Calcium channel L-type (unknown origin) at 10 uM in presence of phenylalkylamine relative to control; format: protein assay; conditions: probe phenylalkylamine; procedure, shortened: as §3
[26] = target: T1, GABA-A receptor; anion channel (Homo sapiens); experiment: Inhibition of GABAA receptor (unknown origin) at 10 uM in presence of flunitrazepam relative to control; format: protein-complex assay; procedure, shortened: as §2
[27] = target: Phosphodiesterase 4 (Homo sapiens) (UniProt P27815+Q08499+Q07343+Q08493); experiment: Inhibition of PDE4 (unknown origin) at 10 uM relative to control; format: protein assay; procedure, shortened: as §4
[28] = target: Phosphodiesterase 3 (Homo sapiens) (UniProt Q14432+Q13370); experiment: Inhibition of PDE3 (unknown origin) at 10 uM relative to control; format: protein assay; procedure, shortened: as §4

Chain of Substance-P receptor (Homo sapiens) (P25103 whole entry): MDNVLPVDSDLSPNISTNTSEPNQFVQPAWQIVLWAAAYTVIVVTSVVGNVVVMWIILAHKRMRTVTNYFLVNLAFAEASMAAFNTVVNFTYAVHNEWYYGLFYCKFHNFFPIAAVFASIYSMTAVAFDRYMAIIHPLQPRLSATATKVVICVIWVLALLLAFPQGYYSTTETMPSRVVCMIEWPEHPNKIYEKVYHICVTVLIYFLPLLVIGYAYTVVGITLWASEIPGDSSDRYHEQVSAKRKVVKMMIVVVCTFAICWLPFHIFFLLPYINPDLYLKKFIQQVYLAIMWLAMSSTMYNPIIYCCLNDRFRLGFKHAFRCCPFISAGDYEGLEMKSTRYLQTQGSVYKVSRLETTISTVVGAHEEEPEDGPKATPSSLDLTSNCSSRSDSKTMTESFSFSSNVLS
Chain of Gastrin/cholecystokinin type B receptor (Homo sapiens) (P32239 whole entry): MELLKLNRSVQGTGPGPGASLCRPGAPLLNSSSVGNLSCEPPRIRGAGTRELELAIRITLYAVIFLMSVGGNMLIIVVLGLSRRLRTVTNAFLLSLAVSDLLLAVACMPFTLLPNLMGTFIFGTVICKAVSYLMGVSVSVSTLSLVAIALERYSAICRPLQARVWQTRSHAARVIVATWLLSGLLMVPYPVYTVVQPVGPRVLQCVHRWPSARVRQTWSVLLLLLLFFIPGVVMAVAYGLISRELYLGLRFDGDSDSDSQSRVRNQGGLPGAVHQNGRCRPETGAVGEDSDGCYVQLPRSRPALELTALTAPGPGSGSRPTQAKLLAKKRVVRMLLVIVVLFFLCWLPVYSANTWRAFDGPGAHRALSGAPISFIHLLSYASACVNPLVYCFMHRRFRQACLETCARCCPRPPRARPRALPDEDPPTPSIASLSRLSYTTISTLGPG
Chain of Prostaglandin G/H synthase 1 (Homo sapiens) (P23219 whole entry): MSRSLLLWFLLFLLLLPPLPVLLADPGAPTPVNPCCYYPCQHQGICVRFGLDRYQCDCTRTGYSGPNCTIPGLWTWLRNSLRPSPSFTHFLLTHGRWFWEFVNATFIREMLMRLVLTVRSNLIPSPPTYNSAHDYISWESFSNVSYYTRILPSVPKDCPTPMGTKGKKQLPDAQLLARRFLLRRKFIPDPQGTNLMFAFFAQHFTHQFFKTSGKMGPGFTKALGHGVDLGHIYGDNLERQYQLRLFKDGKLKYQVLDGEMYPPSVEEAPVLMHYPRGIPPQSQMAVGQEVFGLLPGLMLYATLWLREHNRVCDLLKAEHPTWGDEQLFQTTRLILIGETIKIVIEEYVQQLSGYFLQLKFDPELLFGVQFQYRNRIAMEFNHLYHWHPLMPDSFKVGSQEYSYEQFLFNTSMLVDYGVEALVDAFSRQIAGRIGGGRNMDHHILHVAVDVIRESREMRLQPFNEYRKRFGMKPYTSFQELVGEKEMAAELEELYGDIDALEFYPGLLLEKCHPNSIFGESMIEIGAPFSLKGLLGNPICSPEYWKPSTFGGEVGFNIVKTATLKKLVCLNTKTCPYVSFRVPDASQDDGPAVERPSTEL
Chain of Kappa-type opioid receptor (Homo sapiens) (P41145 whole entry): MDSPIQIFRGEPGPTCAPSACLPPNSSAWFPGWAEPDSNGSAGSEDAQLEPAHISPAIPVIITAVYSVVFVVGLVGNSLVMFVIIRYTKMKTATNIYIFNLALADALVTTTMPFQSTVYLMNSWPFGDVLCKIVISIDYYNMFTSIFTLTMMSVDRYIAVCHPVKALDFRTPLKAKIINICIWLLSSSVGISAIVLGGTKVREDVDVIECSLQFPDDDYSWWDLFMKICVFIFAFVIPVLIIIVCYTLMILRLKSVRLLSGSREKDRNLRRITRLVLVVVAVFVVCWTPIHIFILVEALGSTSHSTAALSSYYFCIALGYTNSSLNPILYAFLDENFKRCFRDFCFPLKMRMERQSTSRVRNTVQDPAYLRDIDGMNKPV
Chain of Nitric oxide synthase, inducible (Homo sapiens) (P35228 whole entry): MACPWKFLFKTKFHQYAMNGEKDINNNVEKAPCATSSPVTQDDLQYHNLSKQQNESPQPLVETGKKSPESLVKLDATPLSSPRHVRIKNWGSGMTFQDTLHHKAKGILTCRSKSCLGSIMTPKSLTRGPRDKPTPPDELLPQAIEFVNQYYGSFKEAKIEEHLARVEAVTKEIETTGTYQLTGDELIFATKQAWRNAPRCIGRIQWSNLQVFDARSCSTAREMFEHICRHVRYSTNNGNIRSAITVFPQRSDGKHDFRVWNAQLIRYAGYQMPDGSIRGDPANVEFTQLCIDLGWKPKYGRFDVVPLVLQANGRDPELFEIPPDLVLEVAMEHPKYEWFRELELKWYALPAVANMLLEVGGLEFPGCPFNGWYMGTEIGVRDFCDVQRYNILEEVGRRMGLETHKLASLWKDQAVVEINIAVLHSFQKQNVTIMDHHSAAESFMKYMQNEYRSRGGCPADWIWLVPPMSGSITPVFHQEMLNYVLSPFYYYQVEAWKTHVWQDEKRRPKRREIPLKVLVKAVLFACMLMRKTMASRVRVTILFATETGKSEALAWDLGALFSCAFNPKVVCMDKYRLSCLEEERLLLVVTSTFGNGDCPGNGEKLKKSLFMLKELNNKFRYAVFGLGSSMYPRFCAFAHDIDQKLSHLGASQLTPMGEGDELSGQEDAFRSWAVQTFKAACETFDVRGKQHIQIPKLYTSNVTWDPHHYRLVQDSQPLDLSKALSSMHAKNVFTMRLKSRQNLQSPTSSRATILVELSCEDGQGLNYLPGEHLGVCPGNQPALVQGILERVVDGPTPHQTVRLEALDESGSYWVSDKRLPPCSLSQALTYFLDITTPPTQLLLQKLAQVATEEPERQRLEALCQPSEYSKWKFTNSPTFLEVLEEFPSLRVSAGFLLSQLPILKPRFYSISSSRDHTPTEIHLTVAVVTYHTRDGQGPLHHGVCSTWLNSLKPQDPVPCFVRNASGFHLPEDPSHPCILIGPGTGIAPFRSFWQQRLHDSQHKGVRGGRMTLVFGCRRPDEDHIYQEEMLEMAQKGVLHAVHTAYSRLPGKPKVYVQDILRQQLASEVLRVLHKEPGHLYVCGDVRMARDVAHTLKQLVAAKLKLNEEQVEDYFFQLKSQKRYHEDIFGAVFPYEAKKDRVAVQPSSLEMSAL
Chain of Xanthine oxidase (xanthine dehydrogenase/oxidase) (P47989 whole entry): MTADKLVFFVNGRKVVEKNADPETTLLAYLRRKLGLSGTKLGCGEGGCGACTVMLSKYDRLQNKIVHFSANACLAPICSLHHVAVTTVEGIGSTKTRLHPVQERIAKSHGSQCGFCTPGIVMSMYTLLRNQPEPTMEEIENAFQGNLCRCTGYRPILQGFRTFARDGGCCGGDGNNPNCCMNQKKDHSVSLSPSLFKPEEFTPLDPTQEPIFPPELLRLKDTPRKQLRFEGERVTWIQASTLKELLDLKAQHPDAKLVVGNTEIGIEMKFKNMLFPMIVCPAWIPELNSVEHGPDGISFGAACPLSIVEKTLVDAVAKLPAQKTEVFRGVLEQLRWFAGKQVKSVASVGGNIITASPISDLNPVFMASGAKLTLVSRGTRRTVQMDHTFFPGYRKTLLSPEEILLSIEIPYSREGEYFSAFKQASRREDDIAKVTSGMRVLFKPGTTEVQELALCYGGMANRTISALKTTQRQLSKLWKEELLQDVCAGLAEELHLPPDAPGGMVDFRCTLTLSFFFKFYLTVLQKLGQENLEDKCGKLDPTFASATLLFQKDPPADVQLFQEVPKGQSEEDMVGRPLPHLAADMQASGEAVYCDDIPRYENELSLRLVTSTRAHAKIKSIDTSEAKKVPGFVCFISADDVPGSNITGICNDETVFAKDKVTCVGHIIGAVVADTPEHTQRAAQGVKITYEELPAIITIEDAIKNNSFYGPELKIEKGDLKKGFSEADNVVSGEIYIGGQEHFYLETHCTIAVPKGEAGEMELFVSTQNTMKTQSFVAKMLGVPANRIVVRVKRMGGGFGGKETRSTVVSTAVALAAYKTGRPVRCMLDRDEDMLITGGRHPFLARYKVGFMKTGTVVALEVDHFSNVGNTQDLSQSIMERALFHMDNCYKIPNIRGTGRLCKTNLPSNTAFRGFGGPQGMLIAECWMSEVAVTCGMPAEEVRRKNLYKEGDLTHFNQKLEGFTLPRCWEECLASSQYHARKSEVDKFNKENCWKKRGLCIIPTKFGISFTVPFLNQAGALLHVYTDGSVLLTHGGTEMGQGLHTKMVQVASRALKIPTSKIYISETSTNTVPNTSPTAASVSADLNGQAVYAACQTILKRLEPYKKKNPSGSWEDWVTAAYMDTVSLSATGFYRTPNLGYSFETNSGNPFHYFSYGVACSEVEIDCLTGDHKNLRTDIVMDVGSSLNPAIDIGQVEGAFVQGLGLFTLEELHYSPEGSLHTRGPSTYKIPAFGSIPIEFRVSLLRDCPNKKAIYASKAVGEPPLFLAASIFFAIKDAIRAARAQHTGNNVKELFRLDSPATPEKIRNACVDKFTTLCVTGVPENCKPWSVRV
Chain of Alpha-2B adrenergic receptor (Homo sapiens) (P18089 whole entry): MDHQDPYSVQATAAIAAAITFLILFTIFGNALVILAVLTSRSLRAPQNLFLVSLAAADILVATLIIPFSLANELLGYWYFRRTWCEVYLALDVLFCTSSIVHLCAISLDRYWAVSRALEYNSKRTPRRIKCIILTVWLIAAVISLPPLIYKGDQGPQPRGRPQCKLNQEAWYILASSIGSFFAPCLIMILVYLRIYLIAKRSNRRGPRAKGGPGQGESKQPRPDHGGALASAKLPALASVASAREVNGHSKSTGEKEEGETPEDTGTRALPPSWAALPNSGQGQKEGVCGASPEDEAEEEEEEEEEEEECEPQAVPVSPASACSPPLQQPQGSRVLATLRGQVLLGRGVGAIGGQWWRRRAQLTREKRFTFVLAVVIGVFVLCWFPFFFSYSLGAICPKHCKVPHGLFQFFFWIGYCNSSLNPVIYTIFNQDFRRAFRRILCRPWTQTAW
Chain of Matrilysin (Homo sapiens) (P09237 whole entry): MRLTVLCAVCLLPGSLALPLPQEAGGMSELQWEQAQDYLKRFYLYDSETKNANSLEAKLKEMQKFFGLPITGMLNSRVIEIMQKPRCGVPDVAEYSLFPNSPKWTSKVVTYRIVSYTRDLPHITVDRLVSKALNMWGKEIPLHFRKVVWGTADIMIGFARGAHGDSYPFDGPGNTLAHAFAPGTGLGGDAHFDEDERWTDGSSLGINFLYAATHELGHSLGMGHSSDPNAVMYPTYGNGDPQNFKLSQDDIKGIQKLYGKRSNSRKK

Cc1cc(-n2nc(Cc3cc(F)cc(C(F)(F)F)c3)nc2C)ccc1C(N)=O [TP-024]
inhibition (Homo sapiens [1]): -1%
inhibition (Homo sapiens [2]): 2%
inhibition (Homo sapiens [3]): 28%
inhibition [4]: -1%
Activity (Mus musculus [5]): Active
Activity (Rattus norvegicus): Active
minimal effective dose (Mus musculus [6]): 10 mg/kg
inhibition [7]: 1%
inhibition [8]: -9%
inhibition [9]: 5%
inhibition [10]: 7%
inhibition [11]: -1%
Activity (Mus musculus [12]): Active
inhibition [13]: 4%
inhibition [14]: 0%
inhibition [15]: 7%
inhibition [16]: 18%
Activity (Mus musculus [17]): inactive
inhibition [18]: 0%
inhibition at 10 µM [19]: 26%
inhibition (Homo sapiens [20]): -1%
inhibition at 10 µM [21]: 10%
Activity [22]: Non-Toxic
inhibition [23]: 4%
Activity (Mus musculus [24]): Active
inhibition at 10 µM [25]: -6%
inhibition [26]: 6%
inhibition [27]: 6%
inhibition [28]: 28%
